Experimental data taken from paper PMC12525009 (The Febs Journal, 2025).
Each block holds one compound with its values, some of them ahead of it.

Tests used:
Type in all cases: binding
MsrQ [1] = biological target: T1, MsrQ (Escherichia coli, UniProt P76343); test: quinone extraction of purified protein, HPLC-ECD-MS; conditions: co-purified from E. coli; per holoprotein (heme content); pH 7.6, LMNG
T1 sequence (P76343 1-211): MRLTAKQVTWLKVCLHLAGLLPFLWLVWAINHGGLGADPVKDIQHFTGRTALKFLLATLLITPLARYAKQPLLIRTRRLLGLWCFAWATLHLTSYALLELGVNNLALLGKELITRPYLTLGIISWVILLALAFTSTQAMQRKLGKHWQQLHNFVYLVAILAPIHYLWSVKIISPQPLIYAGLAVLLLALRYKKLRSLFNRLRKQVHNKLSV
Procedure, shortened: (§1)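 Ni-NTA-purified MsrQ, in 50 mM Tris/HCl pH 7.6 with 0.004% LMNG, was quantified by heme content (pyridine hemochromogen, 556 nm). Quinones were extracted from […] protein with methanol/KCl, using 80 pmol UQ10 as internal standard. Two petroleum ether extractions were pooled, dried under N2 and taken up in ethanol. Fractions equal to 5 and 20 μg protein were run on HPLC-ECD-MS (m/z 500–900). MK8 was quantified against an MK7 curve (2–100 pmol) and UQ8 against a UQ10 standard.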

MsrQ [2] = biological target: T1, MsrQ; test: as above; conditions: co-purified from E. coli; per holoprotein (heme content); pH 7.6, LMNG; remark: listed apart in the source
Procedure, shortened: as §1

MsrQ [3] = biological target: T1, MsrQ; test: HPLC of flavin released by heat denaturation of purified protein; conditions: co-purified; 1 μM holoprotein (heme content)

MK8/MsrQ ^b , ^d (MsrQ [1]): 0.090 ± 0.020 mol MK8 per mol MsrQ
SMILES: CC(C)=CCC/C(C)=C/CC/C(C)=C/CC/C(C)=C/CC/C(C)=C/CC/C(C)=C/CC/C(C)=C/CC/C(C)=C/CC1=C(C)C(=O)c2ccccc2C1=O [MK8]

UQ8/MsrQ ^b , ^c (MsrQ [2]): 0.45 ± 0.06 mol UQ8 per mol MsrQ
SMILES: COC1=C(OC)C(=O)C(C/C=C(\C)CC/C=C(\C)CC/C=C(\C)CC/C=C(\C)CC/C=C(\C)CC/C=C(\C)CC/C=C(\C)CCC=C(C)C)=C(C)C1=O [UQ8]

FMN concentration in 1 μM MsrQ (MsrQ [3]): 0.90 µM
SMILES: Cc1cc2nc3c(=O)[nH]c(=O)nc-3n(C[C@H](O)[C@H](O)[C@H](O)COP(=O)(O)O)c2cc1C [FMN]
